According to ChEMBL document CHEMBL1154804, “Diterpenes, sesquiterpenes, and a sesquiterpene-coumarin conjugate from Jatropha integerrima” (J Nat Prod, 2009):
In brackets after ≈: the same amount, converted by molar mass. Activity calls are given as the source filed them. The calls are words filed in the database; no cut-off is given here.

Key:
Vero [1] = experiment: Cytotoxicity against african green monkey Vero cells at 50 ug/ml by sulforhodamine B assay; type: cell-based; conditions: chlorocebus sabaeus
How it was run: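 African green monkey kidney fibroblasts (Vero) exposed to test material at 50 µg/mL; cell growth read by a colorimetric method (Skehan and coworkers).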

[2] = tested on: Mycobacterium tuberculosis; experiment: Antitubercular activity against Mycobacterium tuberculosis H37Ra at 200 ug/ml after 4 days by microplate alamar blue assay; type: functional, organism-based
How it was run: (§1)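 M. tuberculosis H37Ra tested in an Alamar Blue microplate assay. Values are given as MIC in µg/mL. The highest level tested was 200 µg/mL.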

Plasmodium falciparum [3] = experiment: Antiplasmodial activity against multidrug-resistant Plasmodium falciparum K1 assessed as [3H]hypoxanthine incorporation after 24 hrs by microtiter plate scintillation counting; type: functional, organism-based
How it was run: (§2)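 K1 multidrug-resistant P. falciparum kept in continuous culture (Trager–Jensen). In vitro activity measured by a microculture radioisotope technique (Desjardins method). The highest level tested was 10 µg/mL.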

Plasmodium falciparum [4] = experiment: Antiplasmodial activity against multidrug-resistant Plasmodium falciparum K1 assessed as [3H]hypoxanthine incorporation at 10 ug/ml after 24 hrs by microtiter plate scintillation counting; type: functional, organism-based; how it was run: as §2
Vero [5] = experiment: Cytotoxicity against african green monkey Vero cells by sulforhodamine B assay; type: cell-based; conditions: chlorocebus sabaeus
How it was run: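 Vero cells were described as African green monkey kidney fibroblasts. Read-out was by the colorimetric method of Skehan and coworkers. Compounds were tested up to 50 µg/mL.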

[6] = tested on: Mycobacterium tuberculosis; experiment: Antitubercular activity against Mycobacterium tuberculosis H37Ra after 4 days by microplate alamar blue assay; type: functional; conditions: 96 h; how it was run: as §1

Compound | Activity (Vero [1]) | Activity [2] | IC50 (Plasmodium falciparum [3]) | Activity (Plasmodium falciparum [4]) | IC50 (Vero [5]) | MIC [6]
C=C1CC[C@@H]2[C@H](c3c(C)c(O)c4c(c31)C(=O)[C@](C)(O)C4)C2(C)C | Non-toxic | inactive | 4.1 µg/mL |  |  | 
C=C1CC[C@@H]2[C@H](c3c(C)c(O)c4c(c31)C(=O)[C@@](C)(O)C4)C2(C)C |  | inactive |  | inactive | 49.4 µg/mL (≈ 158 µM) | 
C[C@H]1[C@@H](O)O[C@@H]2O[C@@]3(C)CC[C@H]4[C@H](C)CC[C@@H]1[C@@]24OO3 [ARTENIMOL] |  |  | 4 nM |  |  | 
C=C(C)[C@@H]1CC[C@]23CO[C@@]4(OO2)C2=C(C(=O)C(C)=C[C@@H]1[C@@H]23)[C@H](O)[C@H]4C [CANIOJANE] |  |  | 3.3 µg/mL |  | 12.9 µg/mL (≈ 37.5 µM) | 25 µg/mL (≈ 72.6 µM)
Cc1c2ccncc2c(C)c2c1[nH]c1ccccc12 [ELLIPTECINE] |  |  |  |  | 0.7 µg/mL (≈ 2.84 µM) | 
NNC(=O)c1ccncc1 [ISONIAZID] |  |  |  |  |  | 0.1 µg/mL (≈ 0.729 µM)
C=C1CC[C@@H]2[C@H](c3c(C)c(O)c4c(c31)C(=O)[C@@H](C)C4)C2(C)C [JATROPHOLONE A] | Non-toxic | inactive | 5.4 µg/mL |  |  | 
C=C1CC[C@@H]2[C@H](c3c(C)c(O)c4c(c31)C(=O)[C@H](C)C4)C2(C)C [JATROPHOLONE B] | Non-toxic | inactive |  | inactive |  | 
NC[C@H]1O[C@H](O[C@H]2[C@H](O)[C@@H](O[C@H]3O[C@H](CO)[C@@H](O)[C@H](N)[C@H]3O)[C@H](N)C[C@@H]2N)[C@H](O)[C@@H](O)[C@@H]1O [KANAMYCIN] |  |  |  |  |  | 2.5 µg/mL (≈ 5.16 µM)
